Screening data deposited in PubChem by Johns Hopkins Ion Channel Center.
The list is not random: actives were taken first. Their share in the collection is about 3.7%.
KCNQ1 inh – inhibitors of human KCNQ1 potassium channel; P51787; CHO-K1 KCNQ1, FluxOR thallium flux fluorescence; stronger effect = higher value; B-score at 10 µM; hit rate 1.3% among 310,000;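 active = compounds whose thallium flux B-score, printed positive for inhibition, exceeds three library SD while starting fluorescence stays within three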;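 note: channel opened by potassium depolarization with thallium stimulus after 20 min compound exposure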
KCNK9 inh – inhibitors of human KCNK9 two-pore domain potassium channel; Q9NPC2; HEK293 KCNK9, FluxOR thallium flux fluorescence; stronger effect = lower value; B-score at 10 µM; hit rate 1.2% among 310,000; AID 488922;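 active = ratio B-score over 3 SD below the library mean, with starting fluorescence within 5 SD of its mean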;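 note: negative B-score means less thallium flux so channel inhibition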
KCNK3 block – human KCNK3 channel inhibition, primary screen; hit rate 0.84% among 340,000; B-score at 10 µM; CHO-KCNK3 thallium flux, FluxOR fluorescence; stronger effect = lower value; O14649; AID 602410;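 active = B-score under library mean minus 4 SD, starting fluorescence ratio at most library mean plus 5 SD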;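 note: more negative B-score means stronger inhibition of thallium flux through KCNK3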
KCNQ1 act – human KCNQ1 channel potentiation or activation; P51787; CHO-K1 KCNQ1, thallium flux FluxOR fluorescence; stronger effect = higher value; hit rate 0.35% among 310,000; B-score at 10 µM;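 active = fluorescence ratio B-score, a plate-corrected score, at least three library SD, with initial intensity B-score within 5 SD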
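Schedule – 37 °C overnight plating, 90-min dark dye load, 20-min compound pretreatment · System – stable KCNQ1 CHO-K1 line · Probe or stimulus – thallium- and potassium-containing depolarizing buffer · Measured by – kinetic FluxOR fluorescence, 10 s baseline plus 110 s post-stimulus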
hERG rescue – hERG (human) protection from proarrhythmic block; CHO-hERG, FluxOR thallium flux, dofetilide IC70 present; Q12809; AID 1511; activation (rescue from dofetilide block), less the hit threshold, % at 10 µM; hit rate 0.51% among 310,000;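 active = activation above the mean of controls blocked by dofetilide plus 5 SD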;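 note: thallium influx through hERG after potassium depolarization seen as dye fluorescence rise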
Kir21 block – blocks the mouse Kir2.1 inward-rectifier potassium channel. B-score at 10 µM. hit rate 0.85% among 310,000. P35561. AID 1672. HEK293-Kir2.1, FluxOR thallium flux fluorescence; stronger effect = lower value;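 active = fluorescence ratio B-score at or below minus 3 SD of library scores, with starting-brightness B-score within 2 SD, cut at about -4.2 in these data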;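 note: channel flux triggered by added potassium and thallium sulfate stimulus; B-score of peak minus minimum fluorescence over baseline after thallium stimulus; more negative B-score means stronger Kir2.1 block with less thallium influx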
KCNQ1 inh valid – human KCNQ1 channel inhibition, validation assay | shares compounds with KCNQ1 inh | KCNQ1 cell line, FluxOR thallium flux fluorescence | inhibition, % at 10 µM | hit rate 93% among 1,600 | AID 588353;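 active = primary screen active, with duplicate mean exceeding buffer control mean plus 3 SD of buffer wells, cut at about 28% in these data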
CHO Tl flux – counter-screen for KCNQ1 inhibitors: effect in parental CHO cells | shares compounds with KCNQ1 inh | parental CHO-K1, FluxOR thallium flux fluorescence ratio; stronger effect = lower value; zero means no signal rise above baseline | fluorescence ratio (Tl flux) at 10 µM | hit rate 21% among 1,600;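 active = mean of duplicate thallium-flux fluorescence ratios in parental host cells more than 5 SD below the buffer control mean, cut at about 0.38 in these data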;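 note: ratio is peak minus minimum fluorescence divided by baseline fluorescence; actives read low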
KCNQ1 ephys val – blocks human KCNQ1 current in automated patch clamp; calls only at 10 µM; KCNQ1-CHO cells; AID 624120; hit rate 20% among 490; shares compounds with KCNQ1 inh;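 active = KCNQ1 current drop exceeding 3 SD of negative control wells, seen in both duplicate runs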;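 note: steady state current during a 2 s step from -80 to +40 mV; negative values mean current inhibition and positive values mean potentiation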
KCNQ2 spec – rat KCNQ2 inhibition in KCNQ1 inhibitor specificity screen; shares compounds with KCNQ1 inh; KCNQ2 cells, FluxOR thallium flux fluorescence; inhibition, % at 10 µM; hit rate 71% among 1,600; AID 651746;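 active = mean percent inhibition of the KCNQ2 thallium signal more than 5 SD above the buffer-only control wells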;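 note: KCNQ2 expressed in CHO cells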
KCNQ1-KCNE1 inh – selectivity of KCNQ1 inhibitors: inhibition of human KCNQ1/KCNE1 channel | shares compounds with KCNQ1 inh | KCNQ1/KCNE1 cells, FluxOR thallium flux fluorescence | inhibition, % at 10 µM | hit rate 77% among 1,600;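 active = mean percent inhibition of duplicate wells above the buffer-only control mean plus 3 SD of those controls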
Target sequence (P51787 whole entry, looked up): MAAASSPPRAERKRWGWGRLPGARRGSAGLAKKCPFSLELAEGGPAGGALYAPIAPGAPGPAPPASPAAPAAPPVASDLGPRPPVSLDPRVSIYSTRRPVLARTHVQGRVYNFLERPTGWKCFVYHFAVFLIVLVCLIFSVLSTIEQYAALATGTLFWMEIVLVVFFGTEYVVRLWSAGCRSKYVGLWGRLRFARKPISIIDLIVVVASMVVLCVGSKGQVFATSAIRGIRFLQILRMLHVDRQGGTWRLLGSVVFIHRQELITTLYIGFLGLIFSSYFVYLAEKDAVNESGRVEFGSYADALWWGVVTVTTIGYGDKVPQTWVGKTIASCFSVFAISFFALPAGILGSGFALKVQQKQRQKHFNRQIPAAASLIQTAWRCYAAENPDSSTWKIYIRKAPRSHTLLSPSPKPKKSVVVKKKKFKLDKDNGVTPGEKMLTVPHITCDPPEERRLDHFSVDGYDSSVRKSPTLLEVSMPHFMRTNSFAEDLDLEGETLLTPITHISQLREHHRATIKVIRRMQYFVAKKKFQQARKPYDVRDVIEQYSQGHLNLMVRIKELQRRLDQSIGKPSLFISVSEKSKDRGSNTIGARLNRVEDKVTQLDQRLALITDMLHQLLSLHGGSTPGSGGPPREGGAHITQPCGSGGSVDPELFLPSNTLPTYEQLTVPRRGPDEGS
Large screens that a line does not name were inactive (follow-up assays come after a bar, where shown).

Cc1cccc(C)c1NC(=O)CNC(=O)Cc1ccccc1[N+](=O)[O-]	none
O=C(c1cc(COc2cccc3cnccc23)on1)N1CCCC(CCCO)C1 (stereo not given)	KCNQ1 inh 14 | KCNQ1 inh valid 108 | CHO Tl flux inactive | KCNQ1 ephys val inactive | KCNQ2 spec 92% | KCNQ1-KCNE1 inh 44%
Cn1c(CCN2CCCCC2)nc2cc(NS(=O)(=O)c3ccc(Cl)cc3)ccc21	KCNQ1 inh 8 | KCNQ1 inh valid inactive | CHO Tl flux inactive | KCNQ2 spec inactive | KCNQ1-KCNE1 inh 58%
FC(F)(F)c1cccc(CNC(=S)Nc2ccccc2)c1	KCNQ1 inh 8 | KCNQ1 inh valid 46 | CHO Tl flux inactive | KCNQ2 spec 82% | KCNQ1-KCNE1 inh inactive
CCn1c(C)c(C(C)=O)c(N2CCCCC2)nc1=S	none
CC(C)c1ccc(NC(=O)c2cc(S(=O)(=O)NCC3COc4ccccc4O3)ccc2F)cc1 (stereo not given)	KCNQ1 inh 7 | KCNQ1 inh valid 95 | CHO Tl flux inactive | KCNQ1 ephys val inactive | KCNQ2 spec 116% | KCNQ1-KCNE1 inh 159%
CCOC(=O)c1cc(CC)sc1NC(=O)CCC(=O)O	none
CC(C)(C)N=Cc1c(O)ccc2oc3c(c12)CCCC3	KCNQ1 inh 9, KCNK9 inh -7.9 | KCNQ1 inh valid inactive | CHO Tl flux inactive | KCNQ2 spec 60% | KCNQ1-KCNE1 inh inactive
CC(C)CCc1noc(CN(CC2CCC2)CC2CCCO2)n1 (stereo not given)	none
CCN(CC)CC(=O)Nc1sc(C)cc1C(=O)c1ccc(C)cc1	KCNQ1 inh 7 | KCNQ1 inh valid 117.5 | CHO Tl flux inactive | KCNQ1 ephys val inactive | KCNQ2 spec 90.7% | KCNQ1-KCNE1 inh 153.5%
CN(CC(O)COc1ccccc1F)C1CCCCC1 (stereo not given)	none
COc1cc(OC)cc(C(=O)Nc2ccc(-c3nc4ccccc4o3)cc2)c1	KCNQ1 inh 10 | KCNQ1 inh valid 130 | CHO Tl flux inactive | KCNQ1 ephys val inactive | KCNQ2 spec 89% | KCNQ1-KCNE1 inh 69%
c1ccc2c(c1)OCCOCCOCCOCCOCCOc1ccccc1OCCOCCOCCO2	KCNQ1 inh 8 | KCNQ1 inh valid 80.0 | CHO Tl flux inactive | KCNQ2 spec 64.3% | KCNQ1-KCNE1 inh 60.5%
CC1CCCCC1NC(=O)COc1ncnc2sccc12 (stereo not given)	none (no result: KCNQ1 inh, KCNK9 inh, KCNQ1 act, hERG rescue, Kir21 block)
Cc1ccc(C)c(-c2cc(C(=O)Nc3nccs3)c3ccccc3n2)c1	KCNQ1 inh 8, KCNK9 inh -7.85 | KCNQ1 inh valid 88.0 | CHO Tl flux inactive | KCNQ1 ephys val inactive | KCNQ2 spec 101.7% | KCNQ1-KCNE1 inh 125.0%
CSCCC(NC(=O)c1ccccc1Cl)C(=O)Nc1ccncc1 (stereo not given)	none (no result: KCNQ1 inh, KCNK9 inh, KCNQ1 act, hERG rescue, Kir21 block)
Cc1cc(OCC(=O)Nc2ccncc2)ccc1Br	KCNQ1 inh 13 | KCNQ1 inh valid 72 | CHO Tl flux inactive | KCNQ2 spec inactive | KCNQ1-KCNE1 inh inactive
CCOC(=O)C(Cc1c[nH]c2cc([N+](=O)[O-])ccc12)(NC(C)=O)C(=O)OCC	none (no result: KCNQ1 inh, KCNK9 inh, KCNQ1 act, hERG rescue, Kir21 block)
O=C(Nc1ccccn1)c1ccc(Cl)c(S(=O)(=O)N2CCCC2)c1	none
C/C(=N\Nc1ccccc1C(=O)O)c1ccncc1	none
Cc1ccc(C)c(S(=O)(=O)NCCCc2ccccc2)c1	KCNQ1 inh 7 | KCNQ1 inh valid 98.0 | CHO Tl flux inactive | KCNQ1 ephys val inactive | KCNQ2 spec inactive | KCNQ1-KCNE1 inh inactive
CCOC(=O)/C(=C\c1ccccc1)NC(=O)c1ccccc1	none
CCOC(=O)c1cnc(-n2nc(C)cc2C)nc1NC1CCCCC1	KCNQ1 inh 11 | KCNQ1 inh valid 76 | CHO Tl flux inactive | KCNQ2 spec 108% | KCNQ1-KCNE1 inh 107%
O=C(Nc1ccc(N2CCN(C(=O)c3ccco3)CC2)c(Cl)c1)c1cc2ccccc2o1	KCNQ1 inh 6 | KCNQ1 inh valid 78 | CHO Tl flux inactive | KCNQ2 spec 108% | KCNQ1-KCNE1 inh 142%
Cc1ccc(NS(=O)(=O)c2cc(C(=O)NCCCN(C)C)ccc2Cl)cc1Cl	none (no result: KCNQ1 inh, KCNK9 inh, KCNQ1 act, hERG rescue, Kir21 block)
CC(=O)OCc1nc2ccccc2s1	none
O=C(CN1CCN(Cc2ccccc2Cl)C1=O)N1CCCCCC1	none
c1ccc(COc2cccc(CNCc3cccnc3)c2)cc1	none
Cc1c(NC(=S)NC(=O)c2ccccc2Cl)c(=O)n(-c2ccccc2)n1C	none
Cc1ccc2nc(SCC(=O)Nc3cc(C(C)(C)C)nn3-c3ccccc3)[nH]c2c1	KCNQ1 inh 8 | KCNQ1 inh valid 95.5 | CHO Tl flux inactive | KCNQ1 ephys val active | KCNQ2 spec 111.0% | KCNQ1-KCNE1 inh 141.0%
Cc1cc(C)c2c3c(c(-c4ccccc4)n2n1)c(=O)n(C)c(=O)n3C	none (no result: KCNQ1 inh, KCNK9 inh, KCNQ1 act, hERG rescue, Kir21 block)
CN(C)S(=O)(=O)c1ccc(Cl)c(NC(=O)COC(=O)c2cc(-c3ccccc3)nc3ccccc23)c1	KCNQ1 inh 6 | KCNQ1 inh valid 60.5 | CHO Tl flux inactive | KCNQ2 spec 74.3% | KCNQ1-KCNE1 inh 74.5%
O=C(NC1c2ccccc2Oc2ccccc21)c1ccc([N+](=O)[O-])cc1	none (no result: KCNQ1 inh, KCNK9 inh, KCNQ1 act, hERG rescue, Kir21 block)
CC(C)(C)c1ccc(S(=O)(=O)/N=C2\C=C(NS(=O)(=O)c3ccccc3)C(=O)c3ccccc32)cc1	KCNQ1 inh 8, KCNK9 inh -7 | KCNQ1 inh valid 69.5 | CHO Tl flux inactive | KCNQ2 spec 77.3% | KCNQ1-KCNE1 inh 141.5%
CC1(C)Cc2c(C#N)c(SCCOc3ccccc3)nc(N3CCOCC3)c2CO1	KCNQ1 inh 7, KCNK3 block -9.4 | KCNQ1 inh valid 84 | CHO Tl flux inactive | KCNQ2 spec 65% | KCNQ1-KCNE1 inh 164%
O=C(COC(=O)C1CC(=O)N(Cc2ccco2)C1)Nc1ccccc1[N+](=O)[O-] (stereo not given)	none (no result: KCNQ1 inh, KCNK9 inh, KCNQ1 act, hERG rescue, Kir21 block)
O=C(Nc1ccccc1N1CCCCC1)C1CCN(S(=O)(=O)c2cccc(C(F)(F)F)c2)CC1	KCNQ1 inh 6 | KCNQ1 inh valid 62.0 | CHO Tl flux inactive | KCNQ2 spec 109.7% | KCNQ1-KCNE1 inh 48.0%
CCOc1ccc(NC(=O)Nc2nc(SCC)ns2)cc1	KCNQ1 inh 10 | KCNQ1 inh valid 80.0 | CHO Tl flux inactive | KCNQ2 spec inactive | KCNQ1-KCNE1 inh 35.5%
